Values after ≈ are worked out from the molar mass of the structure shown. Active and inactive are the calls of the source. No cut-off for these calls is given here.
Legend:
[1] = AUC (0 to infinity) in fasted human at 300 mg, po administered as single dose; format: ADME, organism-based; design: dose 300 mg, route oral, time infinity; details: plasma
Procedure, shortened: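 Single-dose, three-period Latin-square crossover in 12 healthy volunteers (6 of each gender). Each received single oral 300, 600 and 900 mg doses under fasting conditions, with a 1-week washout between doses. PK parameters, including AUC0−inf, came from a noncompartmental model.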

[2] = Elimination half life in fasted human at 600 mg, po administered as single dose; format: ADME, organism-based; details: in vivo, read-out: beta t1/2 (converted)
Procedure, shortened: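 Healthy volunteers (12; six of each sex) in a three-period Latin-square crossover. Each received single oral doses of 300, 600 and 900 mg under fasting conditions, with a 1-week washout between doses. Parameters from a noncompartmental model.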

[3] = Cmax in human at 800 mg, po administered as single dose with meal measured on day 1; format: ADME, organism-based; design: dose 800 mg, route oral; details: in vivo
Procedure, shortened: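 Randomized, double-blind, placebo-controlled multiple-dose study in 32 healthy subjects, half male and half female. Each dose was taken with a meal, at 600 or 800 mg, 28 doses over 15 days. A single dose on days 1 and 15 gave full PK; BID (Q12h) dosing ran on days 2–14.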

[4] = species: Canis familiaris; assay: Drug uptake in dog measured over 7 days; format: ADME, organism-based, Canis lupus familiaris; details: in vivo, 168 h
[5] = system: Rattus norvegicus; assay: Toxicity in rat assessed as rate of body weight gain at 100 mg/kg, po bid measured over 4 weeks of test period; format: organism-based; design: dose 100 mg/kg, route oral; details: in vivo, 672 h
[6] = system: Rattus norvegicus; assay: Toxicity in female rat assessed as effect on RBC count at 20 mg/kg/day, po bid administered for 4 weeks (reference value: 7.28 x 10^12/L); format: organism-based; design: route oral; details: in vivo, 672 h
[7] = system: Rattus norvegicus; assay: Toxicity in female rat assessed as effect on hematocrit level at 20 mg/kg/day, po bid administered for 4 weeks (reference value: 39.08%); format: organism-based; design: route oral; details: in vivo, 672 h
[8] = system: Rattus norvegicus; assay: Toxicity in female rat assessed as effect on reticulocyte count at 20 mg/kg/day, po bid administered for 4 weeks (reference value: 1.48%); format: organism-based; design: route oral; details: in vivo, 672 h
[9] = system: Rattus norvegicus; assay: Toxicity in female rat assessed as effect on WBC count at 100 mg/kg/day, po bid administered for 4 weeks (reference value: 3.66 x 10^9/L); format: organism-based; design: route oral; details: in vivo, 672 h
[10] = system: Rattus norvegicus; assay: Toxicity in female rat assessed as effect on RBC count at 100 mg/kg/day, po bid administered for 4 weeks (reference value: 7.28 x 10^12/L); format: organism-based; design: route oral; details: in vivo, 672 h
[11] = system: Rattus norvegicus; assay: Toxicity in female rat assessed as effect on mean corpuscular hemoglobin level at 100 mg/kg/day, po bid administered for 4 weeks (reference value: 19.5 pg); format: organism-based; design: route oral; details: in vivo, 672 h
[12] = system: Rattus norvegicus; assay: Toxicity in female rat assessed as effect on WBC count at 200 to 300 mg/kg/day, po bid administered for 4 weeks (reference value: 3.66 x 10^9/L); format: organism-based; design: route oral; details: in vivo, 672 h
[13] = system: Rattus norvegicus; assay: Toxicity in female rat assessed as effect on mean corpuscular volume at 200 to 300 mg/kg/day, po bid administered for 4 weeks (reference value: 53.72 fL); format: organism-based; design: route oral; details: in vivo, 672 h
[14] = system: Rattus norvegicus; assay: Toxicity in female rat assessed as effect on mean corpuscular hemoglobin level at 200 to 300 mg/kg/day, po bid administered for 4 weeks (reference value: 19.5 pg); format: organism-based; design: route oral; details: in vivo, 672 h
[15] = AUC (0 to 24 hrs) in female rat at 100 mg/kg/day, po bid administered for 4 weeks; format: ADME, organism-based; design: time < 24 hr, dose 100 mg/kg/day, route oral; details: plasma
Procedure, shortened: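 Repeat-dose toxicity study in rats (10/gender/group) dosed orally twice daily for 4 weeks, then a 4-week recovery period; the top dose was raised from 200 to 300 mg/kg/day on day 15. Blood was taken on days 1, 14 and 28 for toxicokinetics, and AUC0−24 was reported for females.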

[16] = target: MAO-A (Homo sapiens, UniProt P21397); assay: Ratio of compound IC50 to linezolid IC50 for human recombinant MAO-A by luciferin-based luminescence assay; format: ADME; details: read-out: Ratio IC50
Chain of MAO-A (P21397 whole entry): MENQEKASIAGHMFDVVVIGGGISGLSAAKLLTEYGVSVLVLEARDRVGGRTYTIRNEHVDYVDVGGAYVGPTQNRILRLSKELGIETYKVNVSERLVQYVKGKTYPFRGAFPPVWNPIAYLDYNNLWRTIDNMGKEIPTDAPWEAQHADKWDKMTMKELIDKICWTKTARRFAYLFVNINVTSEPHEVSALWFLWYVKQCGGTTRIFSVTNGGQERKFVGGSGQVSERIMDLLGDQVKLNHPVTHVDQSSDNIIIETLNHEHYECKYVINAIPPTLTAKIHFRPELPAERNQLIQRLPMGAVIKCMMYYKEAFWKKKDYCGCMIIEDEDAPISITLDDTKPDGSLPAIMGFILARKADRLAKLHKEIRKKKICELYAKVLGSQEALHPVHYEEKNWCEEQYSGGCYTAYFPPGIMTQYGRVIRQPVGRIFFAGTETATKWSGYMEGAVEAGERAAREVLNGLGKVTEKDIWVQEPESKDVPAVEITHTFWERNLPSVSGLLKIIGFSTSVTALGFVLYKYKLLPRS

[17] = target: Cytochrome P450 2C9 (Homo sapiens, UniProt P11712); assay: Inhibition of CYP2C9 (unknown origin) at 1 to 200 uM; format: ADME
Chain of Cytochrome P450 2C9 (P11712 whole entry): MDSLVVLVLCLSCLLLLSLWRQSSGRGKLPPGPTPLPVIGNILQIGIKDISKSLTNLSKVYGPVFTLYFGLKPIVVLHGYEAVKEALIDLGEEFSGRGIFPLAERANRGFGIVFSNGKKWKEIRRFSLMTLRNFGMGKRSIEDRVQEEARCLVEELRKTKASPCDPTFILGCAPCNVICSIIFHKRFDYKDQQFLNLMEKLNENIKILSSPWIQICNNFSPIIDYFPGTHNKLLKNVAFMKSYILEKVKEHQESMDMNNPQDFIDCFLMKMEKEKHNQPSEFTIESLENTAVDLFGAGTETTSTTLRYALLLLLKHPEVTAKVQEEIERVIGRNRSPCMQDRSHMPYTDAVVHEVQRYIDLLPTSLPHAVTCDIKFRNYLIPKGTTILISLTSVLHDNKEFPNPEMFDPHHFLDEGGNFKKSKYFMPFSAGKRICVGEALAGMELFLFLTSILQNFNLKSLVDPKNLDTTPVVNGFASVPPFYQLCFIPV

[18] = system: Staphylococcus epidermidis; assay: Antibacterial activity against methicillin-resistant Staphylococcus epidermidis; format: functional
[19] = system: Staphylococcus epidermidis; assay: Antibacterial activity against methicillin-sensitive Staphylococcus epidermidis; format: functional
[20] = system: Enterococcus faecium; assay: Bacteriostatic activity against vancomycin-resistant Enterococcus faecium; format: functional
[21] = system: Streptococcus pyogenes; assay: Antibacterial activity against Streptococcus pyogenes; format: functional
[22] = system: Streptococcus agalactiae; assay: Antibacterial activity against Streptococcus agalactiae; format: functional
[23] = system: Streptococcus anginosus; assay: Antibacterial activity against Streptococcus anginosus; format: functional
[24] = system: Staphylococcus aureus; assay: Potency index, ratio of linezolid MIC90 to compound MIC90 for methicillin-resistant Staphylococcus aureus; format: functional
[25] = system: Staphylococcus aureus; assay: Antibacterial activity against Staphylococcus aureus assessed as low frequency of spontaneous resistance; format: functional, organism-based
[26] = system: Staphylococcus aureus; assay: Antibacterial activity against Staphylococcus aureus measured after 5 serial passages; format: functional
[27] = system: Staphylococcus aureus; assay: Antibacterial activity against Staphylococcus aureus measured after 9 serial passages; format: functional
[28] = system: Enterococcus faecalis; assay: Antibacterial activity against vancomycin-sensitive/high-level gentamycin-resistant Enterococcus faecalis isolate HH22 in po dosed mouse systemic infection model; format: functional; details: EnGen0297, po
[29] = system: Staphylococcus aureus; assay: Antibacterial activity against methicillin-sensitive Staphylococcus aureus ATCC 29213 in mouse thigh infection model assessed as reduction of log10 CFU per thigh at 5 mg/kg, po; format: functional
Procedure, shortened: (§1)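 Mouse thigh infection with S. aureus ATCC29213 (MSSA), 10 animals per dosing group. Oral doses were 5, 10, 20, 40 and 80 mg/kg. The read-out was log CFU per thigh after treatment, and the reduction (ΔLogCFU/thigh) was reported.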

[30] = system: Staphylococcus aureus; assay: Antibacterial activity against methicillin-sensitive Staphylococcus aureus ATCC 29213 in mouse thigh infection model assessed as reduction of log10 CFU per thigh at 80 mg/kg, po; format: functional; procedure, shortened: as §1
[31] = system: Staphylococcus aureus; assay: Antibacterial activity against methicillin-resistant Staphylococcus aureus isolate 0605 in mouse thigh infection model assessed as reduction of log10 CFU per thigh at 20 mg/kg, po; format: functional
[32] = system: Staphylococcus aureus; assay: Antibacterial activity against methicillin-resistant Staphylococcus aureus isolate 0605 in mouse thigh infection model assessed as reduction of log10 CFU per thigh at 80 mg/kg, po; format: functional
[33] = system: Canis familiaris; assay: Dose normalized AUC (0 to t) in po dosed dog; format: ADME, organism-based, Canis lupus familiaris; details: in vivo
[34] = Tmax in female rat at 15 mg/kg, po; format: ADME, organism-based; design: dose 15 mg/kg, route oral; details: in vivo
Procedure, shortened: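 Male and female rats received single oral doses of 5, 15 or 45 mg/kg, with 5 mg/kg iv as a reference arm. Tmax was read from the plasma concentration–time profile for each gender.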

[35] = Cmax in female rat at 15 mg/kg, po; format: ADME, organism-based; design: dose 15 mg/kg, route oral; details: in vivo
[36] = Half life in female rat at 5 mg/kg, po; format: ADME, organism-based; design: dose 5 mg/kg, route oral; details: in vivo
[37] = AUC (0 to t) in male rat at 5 mg/kg, iv; format: ADME, organism-based; design: dose 5 mg/kg, route intravenous; details: plasma
Procedure, shortened: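 Rat PK by gender, with single oral doses of 5, 15 and 45 mg/kg and an iv dose of 5 mg/kg. Tmax, Cmax, T1/2 and AUC0−t were reported per gender.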

SMILES: O=C1C=CN(c2c(F)cc(N3C[C@H](CNc4ccon4)OC3=O)c(F)c2F)CC1 [CONTEZOLID]
- AUC(0-inf) [1]: 29200 ng·h/mL
- half-life [2]: 3.31 h
- Cmax [3]: 27800 ng/mL
- Drug uptake [4]: Not Active
- Activity [5]: Non-toxic
- Activity [6]: 6.82 ×10¹² /L
- Activity [7]: 37.16%
- Activity [8]: 1.3%
- Activity [9]: 3.14 ×10⁹ /L
- Activity [10]: 6.67 ×10¹² /L
- Activity [11]: 20.28 pg
- Activity [12]: 2.72 ×10⁹ /L
- Activity [13]: 53.02 fL
- Activity [14]: 20.48 pg
- AUC at 24 h [15]: 319000 ng·h/mL
- selectivity ratio [16]: 3
- inhibition (INH) [17]: Not Active
- MIC50 [18]: 0.25 µg/mL (≈ 0.612 µM)
- MIC90 [18]: 0.5 µg/mL (≈ 1.22 µM)
- MIC [19]: 0.25 µg/mL (≈ 0.612 µM)
- MIC50 [19]: 0.25 µg/mL (≈ 0.612 µM)
- MIC90 [19]: 0.5 µg/mL (≈ 1.22 µM)
- MIC [20]: 1 µg/mL (≈ 2.45 µM)
- MIC50 [20]: 1 µg/mL (≈ 2.45 µM)
- MIC90 [20]: 1 µg/mL (≈ 2.45 µM)
- MIC50 [21]: 0.5 µg/mL (≈ 1.22 µM)
- MIC90 [21]: 1 µg/mL (≈ 2.45 µM)
- MIC50 [22]: 1 µg/mL (≈ 2.45 µM)
- MIC90 [22]: 1 µg/mL (≈ 2.45 µM)
- MIC50 [23]: 0.5 µg/mL (≈ 1.22 µM)
- MIC90 [23]: 1 µg/mL (≈ 2.45 µM)
- Ratio [24]: 2
- Activity [25]: Active
- MIC [26]: 2 µg/mL (≈ 4.9 µM)
- MIC [27]: 2 µg/mL (≈ 4.9 µM)
- ED50 [28]: 7.4 mg/kg
- deltalog10CFU [29]: 0.95
- deltalog10CFU [30]: 3.73
- deltalog10CFU [31]: 3.6
- deltalog10CFU [32]: 4.53
- AUCt/dose [33]: 1664 ng·h/mL/mg/kg
- Tmax [34]: 1.17 h
- Cmax [35]: 17200 ng/mL
- half-life [36]: 2.07 h
- AUC(0-t) [37]: 12900 ng·h/mL

Reference: ChEMBL document CHEMBL3286113, “New potent antibacterial oxazolidinone (MRX-I) with an improved class safety profile” (J Med Chem, 2014)
